Values after ≈ are worked out from the molar mass of the structure shown.
Tests used:
[1] = Hemolytic activity in rabbit RBC at 10 uM after 20 mins relative to control; format: ADME, cell-based, Oryctolagus cuniculus, Erythrocyte; conditions: rabbit red blood cells (erythrocytes), read-out: Activity
Summary of the method: (§1)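 Rabbit erythrocytes suspended in 150 mM NaCl/10 mM Hepes-NaOH, pH 7.4, at 0.5% hematocrit (final) and incubated with compound at 37 °C. The table footnote gives 20 min; the methods section gives 30 min. Hemolysis was read as absorbance at 540 nm, with 50 µM lysolecithin defining 100% hemolysis.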

Enterococcus faecium = assay: Antibacterial activity against drug-resistant Enterococcus faecium MS29120 after 18 to 20 hrs by agar dilution method; format: functional
Summary of the method: (§2)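 Agar dilution per CLSI. Overnight broth cultures were diluted 100-fold, and one loopful (about 10^5 to 10^4 CFU) was spotted onto agar plates containing the CD. Growth was scored after 18–20 h at 37 °C. MIC values are in µM.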

Escherichia coli = assay: Antibacterial activity against drug-sensitive Escherichia coli K-12 W3110 after 20 hrs by liquid microdilution method; format: functional; conditions: K-12 substr. W3110, 20 h
Summary of the method: (§3)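 Two-fold serial dilutions of compound in Mueller–Hinton broth, inoculated with 1 × 10^4 cells and cultured at 37 °C for 20 h in microtiter wells.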

Pseudomonas aeruginosa = assay: Antibacterial activity against drug-sensitive Pseudomonas aeruginosa PAO1 after 20 hrs by liquid microdilution method; format: functional; conditions: PAO1, 20 h; summary of the method: as §3
Staphylococcus aureus [2] = assay: Antibacterial activity against methicillin-resistant Staphylococcus aureus MS29202 after 18 to 20 hrs by agar dilution method; format: functional; summary of the method: as §2
Bacillus subtilis = assay: Antibacterial activity against drug-sensitive Bacillus subtilis 168 after 20 hrs by liquid microdilution method; format: functional; conditions: subsp. subtilis str. 168, 20 h; summary of the method: as §3
Enterococcus faecalis [3] = assay: Antibacterial activity against drug-resistant Enterococcus faecalis MS29030 after 18 to 20 hrs by agar dilution method; format: functional; summary of the method: as §2
[4] = Lipophilicity, log P of the compound; format: physicochemical; conditions: octanol/water
Staphylococcus aureus [5] = assay: Induction of membrane disruption in methicillin-sensitive Staphylococcus aureus FDA 209P assessed as increase in K+ efflux after 30 mins; format: functional; conditions: 0.5 h, read-out: ED50 (the source's name)
Summary of the method: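 S. aureus washed twice and suspended at 2 × 10^9 cells per cm3 in 100 mM choline chloride/50 mM Mops-Tris, pH 7.2, then exposed to compound at 37 °C for 30 min. Released K+ was measured in the centrifuged supernatant with a K+-selective electrode. Melittin (10 µM) defined 100% efflux, and ED50 is the concentration giving 50% efflux.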

Staphylococcus aureus [6] = assay: Antibacterial activity against Staphylococcus aureus FDA 209P assessed as decrease in cell viability after 30 mins by colony counting method; format: functional; conditions: 0.5 h
Summary of the method: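 S. aureus washed twice and suspended at 2 × 10^9 cells per cm3 in 100 mM choline chloride/50 mM Mops-Tris, pH 7.2. Exposed to CD at 37 °C for 30 min. An aliquot was diluted in physiological saline, plated on polypeptone/yeast extract/NaCl agar and incubated overnight at 37 °C. Viability was taken from colony counts; LC50 is the concentration giving 50% viability.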

Staphylococcus aureus [7] = assay: Antibacterial activity against methicillin-sensitive Staphylococcus aureus FDA 209P after 20 hrs by liquid microdilution method; format: functional; summary of the method: as §3
[8] = Hemolytic activity in rabbit RBC at 5 uM after 20 mins relative to control; format: ADME, cell-based, Oryctolagus cuniculus, Erythrocyte; conditions: rabbit red blood cells (erythrocytes), read-out: Activity; summary of the method: as §1
Streptococcus agalactiae = assay: Antibacterial activity against drug-resistant Streptococcus agalactiae B1 after 18 to 20 hrs by agar dilution method; format: functional; summary of the method: as §2
[9] = Hemolytic activity in rabbit RBC at 2 uM after 20 mins relative to control; format: ADME, cell-based, Oryctolagus cuniculus, Erythrocyte; conditions: rabbit red blood cells (erythrocytes), read-out: Activity; summary of the method: as §1
[10] = Hemolytic activity in rabbit RBC at 20 uM after 20 mins relative to control; format: ADME, cell-based, Oryctolagus cuniculus, Erythrocyte; conditions: rabbit red blood cells (erythrocytes), read-out: Activity; summary of the method: as §1
Erythrocyte = assay: (§4) Hemolytic activity in rabbit RBC at 50 uM after 20 mins relative to control; format: ADME, cell-based, Oryctolagus cuniculus; conditions: erythrocyte, 20 min, 50 µM; summary of the method: as §1
[11] = Hemolytic activity in rabbit RBC at 1 uM after 20 mins relative to control; format: ADME, cell-based, Oryctolagus cuniculus, Erythrocyte; conditions: rabbit red blood cells (erythrocytes), read-out: Activity; summary of the method: as §1
Enterococcus faecalis [12] = assay: Antibacterial activity against vancomycin-resistant Enterococcus faecalis MS29016 after 18 to 20 hrs by agar dilution method; format: functional; summary of the method: as §2
Salmonella typhimurium = assay: Antibacterial activity against drug-sensitive Salmonella typhimurium LT2 after 20 hrs by liquid microdilution method; format: functional, Salmonella enterica subsp. enterica serovar Typhimurium; conditions: Salmonella enterica, LT2, 20 h; summary of the method: as §3
Staphylococcus aureus [13] = assay: Induction of membrane disruption in methicillin-sensitive Staphylococcus aureus FDA 209P assessed as increase in K+ efflux at 10 uM after 30 mins relative to control; format: functional
Summary of the method: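 S. aureus suspension (2 × 10^9 cells per cm3, 100 mM choline chloride/50 mM Mops-Tris, pH 7.2) treated with CD at 37 °C for 30 min, then centrifuged. K+ released into the supernatant was read with a K+-selective electrode. Efflux is expressed relative to 10 µM melittin, which sets 100%.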

[14] = as §4; format: ADME, cell-based, Oryctolagus cuniculus, Erythrocyte; conditions: rabbit red blood cells (erythrocytes), read-out: Activity; summary of the method: as §1

| SMILES | hemolysis at 20 min, 10 µM [1] [%] | MIC (Enterococcus faecium) [µM] | MIC (Escherichia coli) [µM] | MIC (Pseudomonas aeruginosa) [µM] | MIC (Staphylococcus aureus [2]) [µM] | MIC (Bacillus subtilis) [µM] | MIC (Enterococcus faecalis [3]) [µM] | logP [4] | EC50 (Staphylococcus aureus [5]) [µM] | LC50 (Staphylococcus aureus [6]) [µM] | MIC (Staphylococcus aureus [7]) [µM] | hemolysis at 20 min, 5 µM [8] [%] | MIC (Streptococcus agalactiae) [µM] | hemolysis at 20 min, 2 µM [9] [%] | hemolysis at 20 min, 20 µM [10] [%] | hemolysis at 20 min, 1 µM [11] [%] | MIC (Enterococcus faecalis [12]) [µM] | MIC (Salmonella typhimurium) [µM] | also measured |
| --- | --- | --- | --- | --- | --- | --- | --- | --- | --- | --- | --- | --- | --- | --- | --- | --- | --- | --- | --- |
| CCCCCCCNCc1cn(C[C@H]2O[C@@H]3O[C@H]4[C@H](O)[C@@H](O)[C@@H](O[C@H]5[C@H](O)[C@@H](O)[C@@H](O[C@H]6[C@H](O)[C@@H](O)[C@@H](O[C@H]7[C@H](O)[C@@H](O)[C@@H](O[C@H]8[C@H](O)[C@@H](O)[C@@H](O[C@H]9[C@H](O)[C@@H](O)[C@@H](O[C@H]2[C@H](O)[C@H]3O)O[C@@H]9Cn2cc(CNCCCCCCC)nn2)O[C@@H]8Cn2cc(CNCCCCCCC)nn2)O[C@@H]7Cn2cc(CNCCCCCCC)nn2)O[C@@H]6Cn2cc(CNCCCCCCC)nn2)O[C@@H]5Cn2cc(CNCCCCCCC)nn2)O[C@@H]4Cn2cc(CNCCCCCCC)nn2)nn1 | 110 | > 40 | 20 (≈ 47.7 µg/mL) | 40 (≈ 95.3 µg/mL) | > 40 | 5 (≈ 11.9 µg/mL) | > 40 | 0.36 | 30 | 15 | 5 to 40 (≈ 11.9 to 95.3 µg/mL) | 85 | > 40 | 39 | 116 | 9 | > 40 | 20 (≈ 47.7 µg/mL) | Activity (Erythrocyte): 137% |
| CC[C@H](C)[C@H](NC(=O)CN)C(=O)NCC(=O)N[C@@H](C)C(=O)N[C@H](C(=O)N[C@@H](CC(C)C)C(=O)N[C@@H](CCCCN)C(=O)N[C@H](C(=O)N[C@@H](CC(C)C)C(=O)N[C@H](C(=O)N[C@H](C(=O)NCC(=O)N[C@@H](CC(C)C)C(=O)N1CCC[C@H]1C(=O)N[C@@H](C)C(=O)N[C@@H](CC(C)C)C(=O)N[C@H](C(=O)N[C@@H](CO)C(=O)N[C@@H](Cc1c[nH]c2ccccc12)C(=O)N[C@H](C(=O)N[C@@H](CCCCN)C(=O)N[C@@H](CCCNC(=N)N)C(=O)N[C@@H](CCCCN)C(=O)N[C@@H](CCCNC(=N)N)C(=O)N[C@@H](CCC(N)=O)C(=O)N[C@@H](CCC(N)=O)C(N)=O)[C@@H](C)CC)[C@@H](C)CC)[C@@H](C)O)[C@@H](C)O)C(C)C)C(C)C [MELITTIN] |  |  |  |  |  |  |  |  | 0.2 to 0.5 | 0.2 to 0.5 |  |  |  |  |  |  |  |  | Activity (Staphylococcus aureus [13]): 100% |
| CCCCCNCc1cn(C[C@H]2O[C@@H]3O[C@H]4[C@H](O)[C@@H](O)[C@@H](O[C@H]5[C@H](O)[C@@H](O)[C@@H](O[C@H]6[C@H](O)[C@@H](O)[C@@H](O[C@H]7[C@H](O)[C@@H](O)[C@@H](O[C@H]8[C@H](O)[C@@H](O)[C@@H](O[C@H]9[C@H](O)[C@@H](O)[C@@H](O[C@H]2[C@H](O)[C@H]3O)O[C@@H]9Cn2cc(CNCCCCC)nn2)O[C@@H]8Cn2cc(CNCCCCC)nn2)O[C@@H]7Cn2cc(CNCCCCC)nn2)O[C@@H]6Cn2cc(CNCCCCC)nn2)O[C@@H]5Cn2cc(CNCCCCC)nn2)O[C@@H]4Cn2cc(CNCCCCC)nn2)nn1 | 0 | 21 (≈ 45.9 µg/mL) | 43 (≈ 94 µg/mL) | > 43 | 21 (≈ 45.9 µg/mL) | 1 (≈ 2.19 µg/mL) | > 43 | -0.48 | 20 | 20 | 3 to 5 (≈ 6.56 to 10.9 µg/mL) | 1 | 3 (≈ 6.56 µg/mL) | 0 | 0 | 0 | > 43 | > 43 | hemolysis at 20 min, 50 µM [14]: 1% |
